Measured values: ChEMBL document CHEMBL1137668, “Activities of several classes of acyclic nucleoside phosphonates against camelpox virus replication in different cell culture models” (Antimicrob Agents Chemother, 2007)
Active and inactive are the calls of the source. The rule behind the calls is not given here.

Tests used:
Camelpox virus [1] = experiment: Antiviral activity against Camelpox virus CML14 infected in HEL299 cells assessed as reduction in viral titer after 6 days postinfection by virus yield reduction assay; type: functional; settings: HEL 299
[2] = Cytotoxicity against human PHK after 4 days by Z1 Coulter counting analysis; settings: 96 h
Outline: (§1)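 Cell growth inhibition: HEL cells were seeded at 3.5 × 10³ per well and PHKs at 5 × 10³ per well. Serial dilutions were added in duplicate after 1 day (HEL) or 3 days (PHK). After 4 days with compound, cells were trypsinized and counted with a Coulter counter (8 μm lower limit). CC50 is the concentration reducing growth by 50%, mean ± SD of at least two experiments.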

Camelpox virus [3] = experiment: Antiviral activity against Camelpox virus CML14 infected in HEL299 cells assessed as complete inhibition of viral replication at 0.4 uM after 6 days postinfection by virus yield reduction assay; type: functional, organism-based; settings: HEL 299
Camelpox virus [4] = experiment: Antiviral activity against Camelpox virus CML14 infected in human PHK assessed as reduction in viral titer after 6 days postinfection by virus yield reduction assay; type: functional
[5] = Selectivity index, ratio of CC50 for HEL299 cells to EC50 for Camelpox virus CML1 infected in HEL299 cells; type: toxicity, cell-based, HEL 299; settings: human, hel 299
Camelpox virus [6] = experiment: Antiviral activity against Camelpox virus CML1 infected in human PHK raft culture assessed as inhibition of virus-induced cytopathic effect at 9 uM after 7 days postinfection; type: functional, organism-based
[7] = Selectivity index, ratio of CC50 for HEL299 cells to EC50 for Camelpox virus CML14 infected in HEL299 cells; type: toxicity, cell-based, HEL 299; settings: human, hel 299
Camelpox virus [8] = experiment: Antiviral activity against Camelpox virus CML14 infected in human PHK assessed as complete inhibition of viral replication at 4 uM after 6 days postinfection by virus yield reduction assay; type: functional, organism-based
[9] = Cytotoxicity against HEL299 cells after 4 days by Z1 Coulter counting analysis; type: cell-based, HEL 299; settings: human, hel 299, 96 h; outline: as §1
Camelpox virus [10] = experiment: Antiviral activity against Camelpox virus CML1 infected in human PHK raft culture assessed as inhibition of viral replication at 38 uM after 7 days postinfection by virus yield reduction assay; type: functional, organism-based
Camelpox virus [11] = experiment: Antiviral activity against Camelpox virus CML1 infected in HEL299 cells assessed as complete inhibition of viral replication at 0.4 uM after 6 days postinfection by virus yield reduction assay; type: functional, organism-based; settings: HEL 299
Camelpox virus [12] = experiment: Antiviral activity against Camelpox virus CML1 infected in human PHK assessed as complete inhibition of viral replication at 4 uM after 6 days postinfection by virus yield reduction assay; type: functional, organism-based
[13] = Cytotoxicity against differentiated epithelium of human PHK raft culture at 38 uM after 4 days by Z1 Coulter counting analysis; settings: 96 h
Camelpox virus [14] = experiment: Antiviral activity against Camelpox virus CML1 infected in human PHK assessed as reduction in viral titer after 6 days postinfection by virus yield reduction assay; type: functional

CCCCCCCCCCCCCCCCOCCO[PH]1(O)CO[C@@H](Cn2c(N)ncnc2=O)CO1
Activity (Camelpox virus [1]): Dose-dependent effect
CC50 [2]: 54 µM
Activity (Camelpox virus [3]): Active
Activity (Camelpox virus [4]): Dose-dependent effect
Ratio CC50/IC50 [5]: 10
Activity (Camelpox virus [6]): inactive
Ratio CC50/IC50 [7]: 12
Activity (Camelpox virus [8]): Active
CC50 [9]: 79 µM
Activity (Camelpox virus [10]): Active
Activity (Camelpox virus [11]): Active
Activity (Camelpox virus [12]): Active
Activity [13]: Toxic
Activity (Camelpox virus [14]): Dose-dependent effect
